# Variants at the floor of the assay were thinned out.
# B1: tRNA (parent)
# chain: GUUCCGUUGGCGUAAUGGUAACGCGUCUCCCUCCUAAGGAGAAGACUGCGGGUUCGAGUCCCGUACGGAACG
# Variants of: B1
# Test: yeast fitness relative to wild type (ratio to wild type); higher = fitter; tRNA-Arg(CCU), competitive growth, 37 C, YPD
# Method in brief: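 Start and end populations of a pooled competition were compared by 100-nucleotide paired-end sequencing of gene amplicons. The Saccharomyces cerevisiae strains carried tRNA-Arg(CCU) gene variants at the native genomic locus, synthesised with a 3% per-site mutation rate at 69 sites, and competed in YPD at 37°C for 24 hours in six parallel replicates. Darwinian fitness relative to wild type was based on the change in genotype frequencies. Genotypes required ≥ 100 starting reads, and estimates < 0.5 were set to 0.5.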
row,Variant,yeast fitness
1,U32C C33U A42U A57G,≤ 0.5
2,U32C C33U C62U A65G,0.58
3,U32C C34U,0.788
4,U32C C34U A45U,0.662
5,U32C C34U G44C,≤ 0.5
6,U32C C34U U53A C66U,≤ 0.5
7,U32C C46A,0.88
8,U32C C46G G52C G68C,≤ 0.5
9,U32C C46G U59C G63C G68C,≤ 0.5
10,U32C C49A,0.692
11,U32C C49G,1.02
12,U32C C49U A65C,0.793
13,U32C C49U A65G,0.778
14,U32C C49U G50C,0.638
15,U32C C55A,0.632
16,U32C C55U,0.651
17,U32C C55U A69C,0.63
18,U32C C55U C62U,0.653
19,U32C C60G,0.552
20,U32C C66A,0.702
21,U32C G38C G50A A70G,≤ 0.5

row,Variant,yeast fitness
1,U32C G38C G52C,≤ 0.5
2,U32C G38C G68C,≤ 0.5
3,U32C G39A,0.928
4,U32C G39C G50C,≤ 0.5
5,U32C G39U,0.911
6,U32C G41C,0.931
7,U32C G41C U47C,0.592
8,U32C G44C,0.842
9,U32C G48A,0.76
10,U32C G48A A70U,0.783
11,U32C G48C,0.862
12,U32C G48C C49U,0.635
13,U32C G51A A70U,0.868
14,U32C G52A G58C,≤ 0.5
15,U32C G52C,0.602
16,U32C G56C,0.676
17,U32C G58A,0.798
18,U32C G58A C62U A69C,0.716
19,U32C G63C,0.759
20,U32C G67C,0.9
21,U32C U35A U47C,≤ 0.5

row,Variant,yeast fitness
1,U32C U35C A40G,≤ 0.5
2,U32C U35C C49G,0.545
3,U32C U47A,0.9
4,U32C U54C,0.687
5,U32C U64A,0.789
6,U32G,0.664
7,U32G A40C,0.692
8,U32G A40U,0.624
9,U32G A40U U59A,≤ 0.5
10,U32G A42C,0.62
11,U32G A42G C46U G51A,≤ 0.5
12,U32G A42G C61U,≤ 0.5
13,U32G A42G G58A C61U A70G,≤ 0.5
14,U32G A45G A69U,0.553
15,U32G A45G U47C C49U A70U,≤ 0.5
16,U32G A57C C62U,0.555
17,U32G A57U,0.527
18,U32G A69C,0.848
19,U32G C33A U47A C62U C66G,≤ 0.5
20,U32G C33G A70G,≤ 0.5
21,U32G C33G C66U A69U,≤ 0.5

row,Variant,yeast fitness
1,U32G C33G G50A U53G A69G A70C,≤ 0.5
2,U32G C33U A36C G56U C66A,≤ 0.5
3,U32G C33U A37G A43C,≤ 0.5
4,U32G C34U A57G,0.561
5,U32G C46A C66U,0.538
6,U32G C46U A69U,0.602
7,U32G C49G,0.602
8,U32G C55A A57G,≤ 0.5
9,U32G C61A,0.535
10,U32G C61U A69C,0.746
11,U32G C61U C66U,0.577
12,U32G C61U C66U A69G,≤ 0.5
13,U32G C62A,0.512
14,U32G C62U,0.625
15,U32G G39C A43G G52C,0.571
16,U32G G39C C49U G52C,≤ 0.5
17,U32G G39C C62G G68A,≤ 0.5
18,U32G G39C G52C C61U,≤ 0.5
19,U32G G41C,0.597
20,U32G G48C A65C,0.574
21,U32G G50A,0.714

# — the RNAGym collection of RNA variant scans (doi:10.1126/science.aae0568)
